Assay outcomes as filed in PubChem BioAssay.
AHR activator: AHR activators, primary screen, cell-based, luminescence, luciferase reporter, human. Aryl hydrocarbon receptor (Homo sapiens), P35869. AHR-responsive luciferase reporter cells. activation, % at 5 µM. 2.5% of 320,000 active. AID 2796, 2010; in the data active = activation above about 47%;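 note: 0% = vehicle wells and 100% = reference agonist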
HIF act: HIF pathway transcriptional activators, primary screen, cell-based, U2OS HRE-luciferase, luminescence. U2OS HRE-luciferase reporter; normalized: DMSO 0%, desferrioxamine 100%. activation, % at 7.5 µM (by protocol). 0.32% of 300,000 active. AID 1910, 2009;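 active = mean activation of at least 10% of the iron chelator positive control signal, with at least half of replicates also reaching 10%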
ABCB6 inh 2: ABCB6 transporter inhibitors, primary screen, K562-ABCB6 cells, flow cytometry, MLPCN library; fluorescence ratio to DMSO, % at 10 µM; ATP-binding cassette sub-family B member 6 (Homo sapiens), Q9NP58; K562-ABCB6 porphyrin accumulation, 1 h; hits give low values; 0.19% of 360,000 active;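 active = fluorescence ratio to DMSO below 75%, the collection mean minus 3 SD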;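 note: signal is porphyrin accumulated inside mitochondria; 100% equals median channel fluorescence of DMSO control wells; lower ratio means ABCB6 inhibition with less porphyrin fluorescence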
SR-BI HDL uptake: inhibitors of SR-BI mediated HDL lipid uptake, primary screen, ldlA[mSR-BI] cells, fluorescence, single point; ldlA[mSR-BI] CHO cells, DiI-HDL uptake fluorescence, 3 h; Scavenger receptor class B member 1 (Mus musculus), Q61009; inhibition, % at 12.5 µM; 0.96% of 320,000 active;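 active = mean replicate inhibition of at least 70% and a set share of replicates each scoring 70 or more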;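 note: 0% = median of neutral control wells and 100% = median of positive control wells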
Target sequence (Q61009 whole entry, looked up): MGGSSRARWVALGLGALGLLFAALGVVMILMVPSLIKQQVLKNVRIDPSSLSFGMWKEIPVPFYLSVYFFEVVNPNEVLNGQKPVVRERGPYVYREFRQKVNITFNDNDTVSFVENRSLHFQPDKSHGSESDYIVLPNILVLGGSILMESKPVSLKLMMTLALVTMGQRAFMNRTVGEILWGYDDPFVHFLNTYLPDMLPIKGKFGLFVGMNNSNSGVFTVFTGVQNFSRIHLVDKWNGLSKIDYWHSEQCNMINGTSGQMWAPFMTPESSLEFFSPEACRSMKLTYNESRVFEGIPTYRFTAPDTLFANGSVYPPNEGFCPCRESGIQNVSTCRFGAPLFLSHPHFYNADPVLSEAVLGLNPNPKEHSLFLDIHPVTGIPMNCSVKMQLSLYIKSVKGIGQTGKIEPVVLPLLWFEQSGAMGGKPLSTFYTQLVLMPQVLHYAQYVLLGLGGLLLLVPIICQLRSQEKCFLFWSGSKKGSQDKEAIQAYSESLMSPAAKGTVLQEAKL
GAA850 FXN act: FXN promoter activators, primary screen, cell-based, luciferase luminescence, HEK293 lucGAA850; HEK293 lucGAA850 FXN promoter luciferase reporter, 24 h; percent of 10 µM SAHA response; activation, % at 6 µM; AID 540364, 2011; 0.56% of 360,000 active;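 active = activation above the average of all compounds screened plus 3 SD, cutoff fixed separately per campaign, cut at about 7.5% in these data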;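 note: 0% = DMSO wells and 100% = 10 µM SAHA wells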
SR-BI DiI-HDL act: activators of SR-BI mediated DiI-HDL uptake, primary screen, ldlA[mSR-BI] CHO cells, DiI fluorescence. 3 h; 100 = double the neutral-control signal. activation, % at 12.5 µM. 0.096% of 320,000 active;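 active = mean replicate activation of at least 60% and every replicate at or above 60%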;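 note: 0% = median plate neutral-control signal and 100% = twice that signal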
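System: LDL receptor-deficient CHO ldlA cells overexpressing murine SR-BI | Timing: 3 h uptake period with compound, 37 °C | Medium: HEPES-buffered (25 mM, pH 7.4) F12 plus 0.5% BSA | Dosing: Single-point compound dose | Signal: Bottom-read fluorescence, 550/595 nm | Read-out: Retained DiI signal reflecting DiI-HDL uptake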
Active calls of the source: *. Compounds with a hit are over-represented: about 3.9% of the library has one in this group of screens.

Cc1ccc(-c2nc(C)c(C(=O)O)s2)cc1 was read as AHR activator 12, HIF act 1, ABCB6 inh 2 101, SR-BI HDL uptake -6, GAA850 FXN act 3 and SR-BI DiI-HDL act 6.
For CC(=O)N1CC=CC1(C)C(=O)NCc1cc(F)cc(C(F)(F)F)c1 (centres undefined) the results were AHR activator 0, HIF act -2, ABCB6 inh 2 97, SR-BI HDL uptake -25, GAA850 FXN act -2 and SR-BI DiI-HDL act 25.
Screening Cc1nn(-c2cccc(Cl)c2)c(Cl)c1/C=N/NC(=O)c1cccnc1 returned AHR activator 78*, HIF act 4, ABCB6 inh 2 99, SR-BI HDL uptake 53, GAA850 FXN act 1 and SR-BI DiI-HDL act -53.
Screening CC1CC[C@@]2(OC1)O[C@H]1CC3[C@@H]4C[C@@H](O)[C@@]5(O)C[C@@H](O)[C@H](O)C[C@]5(C)[C@H]4CC[C@]3(C)[C@H]1[C@@H]2C (some centres undefined) returned AHR activator 0, HIF act 0, ABCB6 inh 2 103, SR-BI HDL uptake -69, GAA850 FXN act 3 and SR-BI DiI-HDL act 69*.
For Cn1cccc1C(=O)NC(=O)COC(=O)c1ccc(S(C)(=O)=O)c([N+](=O)[O-])c1 the results were AHR activator 8, ABCB6 inh 2 102, SR-BI HDL uptake -1, GAA850 FXN act 7 and SR-BI DiI-HDL act 1.
COc1cccc(/C=N/Nc2nccnc2Cl)c1O was read as HIF act 31*, ABCB6 inh 2 101, SR-BI HDL uptake 6, GAA850 FXN act -9 and SR-BI DiI-HDL act -6.
`COc1ccccc1-c1cc2ccccc2[nH]1` gave AHR activator 64*, HIF act 2, ABCB6 inh 2 97, SR-BI HDL uptake 32, GAA850 FXN act 4 and SR-BI DiI-HDL act -32.
O=C(NCCCn1ccnc1)c1ccc(Cl)c(Cl)c1 was read as AHR activator 51*, HIF act -1, ABCB6 inh 2 99, SR-BI HDL uptake 8, GAA850 FXN act 1 and SR-BI DiI-HDL act -8.
Screening Cc1ccc(CNc2nc3ccccc3n2C)cc1 returned AHR activator 26, HIF act 0, ABCB6 inh 2 102, SR-BI HDL uptake -7, GAA850 FXN act 5 and SR-BI DiI-HDL act 7.
Screening COc1ccc(C)cc1NC(=O)NC(C)c1ccc2c(c1)OCO2 (centres undefined) returned AHR activator 28, HIF act 0, ABCB6 inh 2 100, SR-BI HDL uptake 2, GAA850 FXN act -1 and SR-BI DiI-HDL act -2.
`O=C(NCc1ccccn1)c1cc(-c2ccc(-c3ccccc3)cc2)nc2ccccc12` gave AHR activator 66*, HIF act 1, ABCB6 inh 2 98, SR-BI HDL uptake 12, GAA850 FXN act -4 and SR-BI DiI-HDL act -12.
Screening Cc1c(Cl)c([N+](=O)[O-])nn1Cc1ccc(C(=O)N/N=C\c2cccc(Br)c2)o1 returned AHR activator 55*, HIF act 0, ABCB6 inh 2 90, SR-BI HDL uptake 15, GAA850 FXN act 0 and SR-BI DiI-HDL act -15.
For CCNC(=S)Nc1ccc(Cl)cc1Cl the results were AHR activator 0, HIF act 0, ABCB6 inh 2 101, SR-BI HDL uptake 4, GAA850 FXN act 3 and SR-BI DiI-HDL act -4.
For CC(=O)Nc1ccc(-n2c(C)ccc2C)cc1 the results were AHR activator 2, HIF act 0, ABCB6 inh 2 92, SR-BI HDL uptake -30, GAA850 FXN act 2 and SR-BI DiI-HDL act 30.
For O=C(O)c1cccc(-n2cccc2/C=C2/SC(=O)N(CC(=O)N3CCCC3)C2=O)c1 the results were AHR activator 2, HIF act 14*, ABCB6 inh 2 101, SR-BI HDL uptake -2, GAA850 FXN act 1 and SR-BI DiI-HDL act 2.
`CCCC(=O)NC(c1cccs1)c1cc(Cl)c2cccnc2c1O` (centres undefined) gave AHR activator 4, HIF act 29*, ABCB6 inh 2 98, SR-BI HDL uptake 12, GAA850 FXN act -5 and SR-BI DiI-HDL act -12.
